From ChEMBL document CHEMBL1649480, “Farnesol-induced apoptosis in Candida albicans” (2009)
The source made the active and inactive calls. The calls are words filed in the database; no cut-off is given here.

What was measured:
Candida albicans [1] = test: Downregulation of Translational elongation factor 1 expression in Candida albicans SC5314 at 40 uM after 24 hrs by MALDI-TOF MS; assay type: functional, organism-based
Summary of the method: (§1)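 Overnight YNB-glucose SC5314 culture, PBS-washed, adjusted to OD600 0.1 and treated 24 h with 40 or 200 μM farnesol (methanol in controls). Proteomes were compared with untreated cells by 2D SDS-PAGE and MALDI-TOF MS, searched against NCBI nonredundant database. Spots were counted as changed at ≥1.5-fold in three independent experiments.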

Candida albicans [2] = test: Induction of apoptosis in Candida albicans SC5314 assessed as activation of caspase activity at 200 uM after 3 hrs by Fluorescence analysis; assay type: functional
Summary of the method: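 Active caspases in farnesol-exposed cells (40, 100, 200 μM; methanol control, H2O2 positive control) were detected with a FLICA kit per manufacturer. Cells were examined by confocal microscopy, with green-fluorescing cells counted as caspase-positive and unstained cells as nonapoptotic. Percentage of positive cells was recorded.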

Candida albicans [3] = test: Induction of apoptosis in Candida albicans SC5314 at 100 uM after 24 hrs by TUNEL assay; assay type: functional
Summary of the method: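 After 24 h in farnesol (40, 100, 200 μM), cells were PBS-washed, fixed in 4% paraformaldehyde (pH 7.4) 1 h at 20°C, and permeabilized 2 min on ice. They were labeled with 9:1 label:enzyme TUNEL mix 1 h at 37°C in the dark and examined by fluorescence microscopy at 515–565 nm. Flow cytometry counted % positive of 30,000 gated cells, gates set by no-enzyme and DNase-treated controls.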

Candida albicans [4] = test: Upregulation of Aryl-alcohol dehydrogenase expression in Candida albicans SC5314 at 40 uM after 24 hrs by MALDI-TOF MS; assay type: functional, organism-based; summary of the method: as §1
Candida albicans [5] = test: Upregulation of Putative Rho protein GDP dissociation factor expression in Candida albicans SC5314 at 200 uM after 24 hrs by MALDI-TOF MS; assay type: functional, organism-based
Summary of the method: (§2)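 SC5314 grown overnight at 30°C, 120 rpm, in yeast nitrogen base (pH 7.0) with 50 mM glucose. Cells were washed in PBS and adjusted to OD600 0.1, then treated 24 h with farnesol from a methanol dilution; controls received methanol. Proteomes of treated and untreated cells were compared by 2-D SDS-PAGE and MALDI-TOF MS, with ProFound searches of the NCBI nonredundant database. Spots changed at least 1.5-fold in three independent experiments were counted.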

Candida albicans [6] = test: Upregulation of Coproporphyrinogen III oxidase expression in Candida albicans SC5314 at 200 uM after 24 hrs by MALDI-TOF MS; assay type: functional, organism-based; summary of the method: as §1
Candida albicans [7] = test: Induction of ROS accumulation in mitochondria of Candida albicans SC5314 after 3 hrs by Fluorescence analysis; assay type: functional, organism-based
Summary of the method: (§3)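 Cells were exposed 3 h to 40, 100 or 200 μM farnesol, with methanol control and H2O2 positive control. Washed cells were stained 30 min in the dark with a mix of dichlorodihydrofluorescein diacetate, propidium iodide and calcofluor white, then washed and viewed by confocal microscopy. % green (ROS) cells of all cells was scored, with red (necrotic) cells scored separately.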

Candida albicans [8] = test: Upregulation of Manganese superoxide dismutase expression in Candida albicans SC5314 at 200 uM after 24 hrs by MALDI-TOF MS; assay type: functional, organism-based; summary of the method: as §2
Candida albicans [9] = test: Induction of apoptosis in Candida albicans SC5314 assessed as mitochondrial degradation at 40 uM after 3 hrs by Fluorescence analysis; assay type: functional
Summary of the method: (§4)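 Farnesol-exposed SC5314 (40, 100, 200 μM; methanol control, H2O2 positive control) stained with a MitoPT mitochondrial permeability transition dye per kit instructions. Cells imaged by confocal microscopy: red mitochondrial aggregates in healthy cells, dispersed green signal in apoptotic cells. Percentage of cells with degradation was recorded.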

Candida albicans [10] = test: Induction of ROS accumulation in mitochondria of Candida albicans SC5314 at 100 uM after 3 hrs by Fluorescence analysis; assay type: functional; summary of the method: as §3
Candida albicans [11] = test: Increase in MCA1 expression in Candida albicans SC5314 at 40 uM after 4 hrs by quantitative PCR analysis; assay type: functional
Summary of the method: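 Log-phase SC5314 cells were used, pregrown overnight at 30°C and 120 rpm in yeast nitrogen base (pH 7.0) with 50 mM glucose, washed in PBS and set to OD600 0.1. Farnesol (methanol stock) was given for 4 h, with methanol-matched untreated controls. SYBR green qPCR ran 35 cycles with 58°C annealing and a melt-curve check. MCA1 was calculated by 2^−ΔΔCT against ACT1 and RPP2B.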

Candida albicans [12] = test: Upregulation of Coproporphyrinogen III oxidase expression in Candida albicans SC5314 at 40 uM after 24 hrs by MALDI-TOF MS; assay type: functional, organism-based; summary of the method: as §1
Candida albicans [13] = test: Increase in MCA1 expression in Candida albicans SC5314 at 5 mM after 4 hrs by quantitative PCR analysis
Candida albicans [14] = test: Upregulation of Mitochondrial 2-enoyl thioester reductase expression in Candida albicans SC5314 at 200 uM after 24 hrs by MALDI-TOF MS; assay type: functional, organism-based; summary of the method: as §2
Candida albicans [15] = test: Induction of apoptosis in Candida albicans SC5314 assessed as cell death level at 100 uM after 3 hrs by Fluorescence analysis; assay type: functional
Summary of the method: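 Washed, OD600 0.1 SC5314 cells (overnight culture at 30°C in YNB pH 7.0 with 50 mM glucose) exposed 3 h to farnesol, with methanol vehicle and H2O2 controls. Stained 30 min in the dark with a mix of dichlorodihydrofluorescein diacetate, propidium iodide and calcofluor white, then PBS-washed. Confocal imaging; red propidium iodide-stained cells scored as a percentage of all cells.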

Candida albicans [16] = test: Upregulation of Heat shock protein 90 expression in Candida albicans SC5314 at 200 uM after 24 hrs by MALDI-TOF MS; assay type: functional, organism-based; summary of the method: as §1
Candida albicans [17] = test: Downregulation of Heat shock protein 60 expression in Candida albicans SC5314 at 200 uM after 24 hrs by MALDI-TOF MS; assay type: functional, organism-based; summary of the method: as §1
Candida albicans [18] = test: Downregulation of S-adenosylmethionine synthase expression in Candida albicans SC5314 at 200 uM after 24 hrs by MALDI-TOF MS; assay type: functional, organism-based; summary of the method: as §1
Candida albicans [19] = test: Induction of apoptosis in Candida albicans SC5314 assessed as mitochondrial degradation at 200 uM after 3 hrs by Fluorescence analysis; assay type: functional; summary of the method: as §4
Candida albicans [20] = test: Increase in MCA1 expression in Candida albicans SC5314 at 2.5 mM after 4 hrs by quantitative PCR analysis
Candida albicans [21] = test: Down regulation of in MCA1 expression in Candida albicans SC5314 at 40 uM after 4 hrs by quantitative PCR analysis; assay type: functional, organism-based
Summary of the method: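 Log-phase SC5314 exposed 4 h to farnesol (methanol vehicle control). cDNA diluted 1:20 and run in SYBR green real-time PCR: 15 min 95°C, then 35 cycles of 95°C 1 min, 58°C 30 s, 72°C 30 s, with a melt curve check. MCA1 level was calculated by 2^−ΔΔCT against ACT1 and RPP2B reference genes.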

Candida albicans [22] = test: Downregulation of Glyceraldehyde-3-phosphate dehydrogenase expression in Candida albicans SC5314 at 200 uM after 24 hrs by MALDI-TOF MS; assay type: functional, organism-based; summary of the method: as §1
Candida albicans [23] = test: Upregulation of 6-Phosphogluconate dehydrogenase expression in Candida albicans SC5314 at 40 uM after 24 hrs by MALDI-TOF MS; assay type: functional, organism-based; summary of the method: as §1

With `CC(C)=CCC/C(C)=C/CC/C(C)=C/CO` [FARNESOL] the Activity (Candida albicans [1]) was “Active”, the Activity (Candida albicans [2]) was 84% and the Activity (Candida albicans [3]) was 10.2%. For the same compound, the Activity (Candida albicans [4]) was “Active”, the Activity (Candida albicans [5]) was “Active” and the Activity (Candida albicans [6]) was “Active”. For the same compound, the Activity (Candida albicans [7]) was “Active”, the Activity (Candida albicans [8]) was “Active” and the Activity (Candida albicans [9]) was 90%. For the same compound, the Activity (Candida albicans [10]) was 80%, the “fold change (FC)” value (Candida albicans [11]) was 3 and the Activity (Candida albicans [12]) was “Active”. The Activity (Candida albicans [13]) was “Active”, the Activity (Candida albicans [14]) was “Active” and the Activity (Candida albicans [15]) was 20%. The Activity (Candida albicans [16]) was “Active”, the Activity (Candida albicans [17]) was “Active” and the Activity (Candida albicans [18]) was “Active”. The Activity (Candida albicans [19]) was 95%, the Activity (Candida albicans [20]) was “Active” and the Activity (Candida albicans [21]) was “inactive”. The Activity (Candida albicans [22]) was “Active” and the Activity (Candida albicans [23]) was “Active”.
